The values below come from article PMC5776435 (Iranian Journal of Basic Medical Sciences, 2018).

Converted amounts (≈) assume the structure as drawn.

The subject of assay [1] is HepG2 cells. As to the kind of experiment: MTT assay, cytotoxicity on HepG2 cells. It is filed as cell-based, human. Summed up:
(§1)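 Cells were grown in RPMI 1640 with 10% FBS and penicillin/streptomycin at 37 °C, 5% CO2, and seeded for 24 hr. They were exposed 6 hr to peptide (1.25–100 µg/ml for IC50; 10 µg/ml for viability). MTT (5 mg/ml stock in PBS) was then added for 4 hr at 37 °C, formazan dissolved in DMSO for 30 min, and A570 read. 5-Fluorouracil served as positive control and DMSO as blank. Triplicates were run; IC50 is the mean ± SD of three experiments.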
(Tetrazolium assays rely on reduction of a dye to a coloured formazan, in cell work by metabolically active cells.)

Assay [2] deals with HT-29 cells. As to the kind of experiment: MTT assay, cytotoxicity on HT-29 cells. It is filed as cell-based, human. An outline of the steps: as §1
Setting [3] is: MTT assay, 10 µg/ml of each peptide, 6 hr, control = 100.

`O=c1[nH]cc(F)c(=O)[nH]1` [5-Fluorouracil]: the IC50 worked out at 3.16 µg/mL (≈ 24.3 µM) in assay [1] (Homo sapiens, HepG2, 6 h, read-out: IC50 cell line HepG2) and 6.08 µg/mL (≈ 46.7 µM) in assay [2] (Homo sapiens, HT-29, 6 h, read-out: IC50 cell line HT-29). The “Viability percentage (HepG2), MTT assay” value in assay [1] (setting [3]) was found to be 3.22%. In addition, the “Viability percentage (HT-29), MTT assay” value in assay [2] (setting [3]) worked out at 9.28%.

The term IC50 denotes the midpoint of a concentration-inhibition curve.
